Measured values from different studies.
Target: Vascular endothelial growth factor receptor 3 (FLT4, Homo sapiens, UniProt P35916)

Compound	assay	conditions	remaining binding [%]
C[C@@H](c1ccc(-n2cnc3c(N)ncnc32)cc1)N1CCc2nn(C)c(Cc3ccccc3)c2C1=O	binding, competition with immobilised ligand	0.1 µM	91
COc1cnc(Nc2cccc(S(N)(=O)=O)c2)nc1N1CCN(c2ccccc2)C(=O)C1	binding, competition with immobilised ligand	1 µM	100
CN(C)c1nccc(-c2cnc3ncccn23)n1	binding	1 µM	88
O=C(c1ccc(Nc2ncc(Cl)c(-c3cc4ccccc4s3)n2)cc1)N1CCC(N2CCCC2)CC1	binding, competition with immobilised ligand	1 µM	0.7
O=C(NCC1CCOCC1)c1n[nH]cc1NC(=O)c1c(F)cccc1F	binding, competition with immobilised ligand	1 µM	95
c1cnn2ncc(-c3ccnc(N4CCC45COC5)n3)c2c1	binding	1 µM	92
Nc1ncc2c(n1)-c1c([nH]c3ccc(C#CC4CC4)cc13)CCCC2	binding, competition with immobilised ligand	1 µM	100
CCc1ccccc1C(=O)Nc1n[nH]c2c(C)c(F)c(C3C(C#N)=C(C)N(C)C(C)=C3C#N)cc12	cell-free assay, competition with immobilised ligand	1 µM	85
c1cncc(-c2cccc(Nc3nccc(NC4CCCCC4)n3)c2)c1	binding, competition with immobilised ligand	10 µM	18
O=C(NCCCN1CCOCC1)c1ccc(Nc2ncc(Cl)c(-c3ccc(Cl)s3)n2)cc1	binding, competition with immobilised ligand	1 µM	0.7
N[C@H]1CCN(c2nccc(-c3cnn4ncccc34)n2)C1	binding	1 µM	92
CCCOc1ccc([C@@H]2[C@@H](C(=O)O)[C@H](c3ccc4c(c3)OCO4)CN2CC(=O)Nc2c(CC)cccc2CC)cc1	cell-free assay, competition with immobilised ligand	1 µM	100
C=CC(=O)Nc1cccc(CN2C(=O)N(c3c(Cl)c(OC)cc(OC)c3Cl)Cc3cnc(NCCCCN(CC)CC)nc32)c1	cell-free assay, competition with immobilised ligand	10 µM	0.2
Cc1cc(C)c(-n2ccn3nc(-c4cccnc4)cc23)cc1NC(=O)c1cc(C#N)cc(S(F)(F)(F)(F)F)c1	cell-free assay, competition with immobilised ligand	0.1 µM	77.6
C[C@@H]1CCN(c2nccc(-c3cnn4ncccc34)n2)C1	binding	1 µM	100
CNCc1ccccc1-c1csc([C@H](C)Nc2nc(C)nc3cc(OC)c(OC)cc23)c1	cell-free assay, competition with immobilised ligand	1 µM	100
O=C(c1ccc(Nc2nccc(-c3cc4ccccc4s3)n2)cc1)N1CCC(N2CCCC2)CC1	binding, competition with immobilised ligand	1 µM	30
Cc1nc(N2CC[C@@H](O)C2)ncc1-c1cc(C(F)(F)F)cc2[nH]ncc12	cell-free assay, competition with immobilised ligand	1 µM	100
COc1cnc(Nc2cccc(S(N)(=O)=O)c2)nc1N1CCN(c2ccccc2)CC1	binding, competition with immobilised ligand	1 µM	85
F[C@@H]1CCN(c2nccc(-c3cnn4ncccc34)n2)C1	binding	1 µM	90
CC(C)CC(=O)N1CCc2nc(-c3ccc(Br)cc3)nc(N(C)Cc3ccccc3)c2C1	cell-free assay, competition with immobilised ligand	0.1 µM	100
COc1ccnn2ncc(-c3ccnc(N(C)C)n3)c12	binding	1 µM	100
Nc1c(C(=O)NCc2ccc(C(=O)NCCCC3CCCCC3)cc2)cnn1-c1ccccc1	cell-free assay, competition with immobilised ligand	0.1 µM	100
